Measured values published in ChEMBL document CHEMBL5252516, “Linker Modification Strategies To Control the Prostate-Specific Membrane Antigen (PSMA)-Targeting and Pharmacokinetic Properties of DOTA-Conjugated PSMA Inhibitors” (J Med Chem, 2016).

How the values were obtained:
[1] = Drug uptake in iv dosed BALB/c athymic nude mouse tumor xenografted with human LNCaP cells treated with 68Ga-labeled compound measured upto 120 mins by microPET imaging analysis; format: ADME, organism-based; conditions: in vivo, 2 h
How it was run: (§1)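 Male BALB/c nu/nu mice, 6–8 weeks old, with subcutaneous LNCaP xenografts (6 × 10^6 cells in 50% Matrigel, right trunk) of about 1 cm. Tail-vein injection of 68Ga-labelled compound (~30 MBq, 0.5 nmol) under sevoflurane. Dynamic µPET: 60 min emission scan, then 100–120 min scan. SUVmean for tumor, muscle and kidney at 1 h; tumor/muscle ratio. One animal per compound.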

[2] = target: T1, Glutamate carboxypeptidase 2 (Homo sapiens, UniProt Q04609); experiment: Inhibition of PSMA in human LNCaP cells assessed as cell surface binding per 10^6 cells using 177Lu-labeled compound after 45 mins by gamma counting analysis; format: cell-based
How it was run: (§2)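 LNCaP cells (10^5/well) seeded on poly-L-lysine 24 h before. Incubated 45 min at 37 °C with 32 nM 177Lu-labelled compound (25 GBq/µmol) in Opti-MEM, with or without 500 µM 2-PMPA as blocker. Four ice-cold PBS washes, surface fraction stripped with 50 mM glycine pH 2.8, internalized fraction released by 0.3 M NaOH lysis. Both fractions gamma-counted, specific values given as %IA/10^6 cells. Triplicate.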
Target sequence in this assay (Q04609 whole entry, looked up): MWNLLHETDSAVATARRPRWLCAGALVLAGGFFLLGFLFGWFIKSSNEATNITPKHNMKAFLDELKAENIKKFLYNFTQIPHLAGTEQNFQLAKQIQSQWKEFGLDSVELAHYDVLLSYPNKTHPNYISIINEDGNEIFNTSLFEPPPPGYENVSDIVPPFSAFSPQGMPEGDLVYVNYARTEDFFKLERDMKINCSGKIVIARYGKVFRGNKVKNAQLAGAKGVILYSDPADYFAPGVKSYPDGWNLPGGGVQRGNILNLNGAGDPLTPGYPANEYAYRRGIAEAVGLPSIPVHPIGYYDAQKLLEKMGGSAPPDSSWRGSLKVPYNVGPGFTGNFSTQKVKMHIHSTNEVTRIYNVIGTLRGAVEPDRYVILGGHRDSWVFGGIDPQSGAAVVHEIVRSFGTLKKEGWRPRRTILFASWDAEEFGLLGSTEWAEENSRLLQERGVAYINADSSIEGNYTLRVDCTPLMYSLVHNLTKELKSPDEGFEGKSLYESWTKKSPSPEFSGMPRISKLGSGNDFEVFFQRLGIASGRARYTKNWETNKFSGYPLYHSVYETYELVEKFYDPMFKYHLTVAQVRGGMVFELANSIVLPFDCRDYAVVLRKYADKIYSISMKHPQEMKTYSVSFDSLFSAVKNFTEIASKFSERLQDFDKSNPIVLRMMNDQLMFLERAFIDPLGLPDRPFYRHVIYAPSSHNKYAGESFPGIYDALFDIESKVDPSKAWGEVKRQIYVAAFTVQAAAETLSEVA

[3] = target: T1, Glutamate carboxypeptidase 2; experiment: Inhibition of PSMA in human LNCaP cells assessed as specific internalization per 10^6 cells using 177Lu-labeled compound after 45 mins by gamma counting analysis; format: cell-based; how it was run: as §2
Target sequence in this assay (Q04609 whole entry, looked up): as above

[4] = Drug uptake in iv dosed BALB/c athymic nude mouse kidney xenografted with human LNCaP cells treated with 68Ga-labeled compound measured after 1 hr by microPET imaging analysis; format: ADME, organism-based; conditions: in vivo; how it was run: as §1
[5] = Drug uptake in iv dosed BALB/c athymic nude mouse tumor xenografted with human LNCaP cells treated with 68Ga-labeled compound measured after 1 hr by microPET imaging analysis; format: ADME, organism-based; conditions: in vivo; how it was run: as §1
[6] = target: T1, Glutamate carboxypeptidase 2; experiment: Binding affinity to PSMA in human LNCaP cells after 45 mins in presence of 68Ga-labeled PSMA-10 by gamma counting assay; format: cell-based
Target sequence in this assay (Q04609 whole entry): as the sequence (Q04609 whole entry, looked up) above

[7] = Distribution coefficient, logD of the compound at pH 7.4 in n-octanol/0.1 M HEPES by shake flask method; format: physicochemical
How it was run: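 Radiolabelled compound shaken to equilibrium in n-octanol / 0.1 M HEPES pH 7.4. Aliquots of both phases gamma-counted and logD calculated from the phase ratio. Mean ± SD.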

[8] = Ratio of drug uptake in tumor to muscle in iv dosed BALB/c athymic nude mouse xenografted with human LNCaP cells treated with 68Ga-labeled compound measured after 1 hr by microPET imaging analysis; format: ADME, organism-based; conditions: in vivo; how it was run: as §1
[9] = Retention time of the compound by HPLC; format: physicochemical
[10] = Drug uptake in iv dosed BALB/c athymic nude mouse muscle xenografted with human LNCaP cells treated with 68Ga-labeled compound measured after 1 hr by microPET imaging analysis; format: ADME, organism-based; conditions: in vivo; how it was run: as §1

| SMILES | Drug uptake [1] | specific cell surface binding (% of applied activity per 10^6 cells) [2] [%] | specific internalization (% of added activity per 10^6 cells) [3] [%] | SUV [4] | SUV [5] | Ki [6] [nM] | logD [7] | Ratio [8] | Retention_time [9] [min] | SUV [10] |
| --- | --- | --- | --- | --- | --- | --- | --- | --- | --- | --- |
| O=C(O)CC[C@H](NC(=O)N[C@@H](CCCCNC(=O)c1ccc(CNC(=O)CN2CCN(CC(=O)O)CCN(CC(=O)O)CCN(CC(=O)O)CC2)cc1)C(=O)O)C(=O)O | Active | 8.54 | 5.11 | 2.68 | 0.28 | 1.97 | -1.99 | 2.2 | 1.56 | 0.13 |
| O=C(O)CC[C@H](NC(=O)N[C@@H](CCCCNC(=O)[C@H](Cc1ccc2ccccc2c1)NC(=O)CCCCCNC(=O)CN1CCN(CC(=O)O)CCN(CC(=O)O)CCN(CC(=O)O)CC1)C(=O)O)C(=O)O | – | 9.07 | 2.99 | 2.26 | 0.14 | 6.31 | -1.88 | 2 | 2.58 | 0.07 |
| O=C(O)CC[C@H](NC(=O)N[C@@H](CCCCNC(=O)c1ccc(CNC(=O)c2ccc(CNC(=O)CN3CCN(CC(=O)O)CCN(CC(=O)O)CCN(CC(=O)O)CC3)cc2)cc1)C(=O)O)C(=O)O | Active | 14.3 | 3.66 | 3.16 | 0.56 | 7.51 | -1.94 | 5.6 | 1.78 | 0.1 |
| O=C(O)CC[C@H](NC(=O)N[C@@H](CCCCNC(=O)[C@@H](Cc1ccc2ccccc2c1)NC(=O)[C@H]1CC[C@H](CNC(=O)CN2CCN(CC(=O)O)CCN(CC(=O)O)CCN(CC(=O)O)CC2)CC1)C(=O)O)C(=O)O | Active | 12.2 | 7.18 | 3.98 | 0.69 | 8.86 | -2.02 | – | 2.56 | 0.27 |
| O=C(O)CC[C@H](NC(=O)N[C@@H](CCCCNC(=O)[C@H]1CC[C@H](CNC(=O)[C@H]2CC[C@H](CNC(=O)[C@H]3CC[C@H](CNC(=O)CN4CCN(CC(=O)O)CCN(CC(=O)O)CCN(CC(=O)O)CC4)CC3)CC2)CC1)C(=O)O)C(=O)O | Not Active | 0.23 | 0.03 | 2.91 | 0.18 | 19.4 | -1.98 | 0.9 | 2.28 | 0.21 |
| O=C(O)CCc1ccc(O)c(CN(CCN(CC(=O)O)Cc2cc(CCC(=O)NCCCCCC(=O)NCCCC[C@H](NC(=O)N[C@@H](CCC(=O)O)C(=O)O)C(=O)O)ccc2O)CC(=O)O)c1 [GOZETOTIDE] | – | 10.6 | 9.47 | – | – | 12 | -1.71 | 4.9 | 1.69 | – |
| O=C(O)CC[C@H](NC(=O)N[C@@H](CCCCNC(=O)c1ccc(CNC(=O)c2ccc(CNC(=O)c3ccc(CNC(=O)c4ccc(CNC(=O)CN5CCN(CC(=O)O)CCN(CC(=O)O)CCN(CC(=O)O)CC5)cc4)cc3)cc2)cc1)C(=O)O)C(=O)O | Active | 25.2 | 6.86 | 2.21 | 0.52 | 6.19 | -2.12 | 2.1 | 2.44 | 0.25 |
| O=C(O)CC[C@H](NC(=O)N[C@@H](CCCCNC(=O)[C@H](Cc1ccc2ccccc2c1)NC(=O)CN1CCN(CC(=O)O)CCN(CC(=O)O)CCN(CC(=O)O)CC1)C(=O)O)C(=O)O | – | 1.68 | 1.77 | 4.79 | 0.31 | 28.6 | -2.03 | 1.6 | 2.71 | 0.2 |
| O=C(O)CC[C@H](NC(=O)N[C@@H](CCCCNC(=O)[C@H](Cc1cccc2ccccc12)NC(=O)[C@H]1CC[C@H](CNC(=O)CN2CCN(CC(=O)O)CCN(CC(=O)O)CCN(CC(=O)O)CC2)CC1)C(=O)O)C(=O)O | Not Active | 6.58 | 0.9 | 2.15 | 0.29 | 12.8 | -1.95 | 3.6 | 2.59 | 0.08 |
| O=C(O)CC[C@H](NC(=O)N[C@@H](CCCCNC(=O)[C@H](Cc1ccc(-c2ccccc2)cc1)NC(=O)CN1CCN(CC(=O)O)CCN(CC(=O)O)CCN(CC(=O)O)CC1)C(=O)O)C(=O)O | Active | 4.93 | 2.22 | 6.57 | 0.63 | 0.5 | -1.98 | 2.7 | 2.59 | 0.23 |
| O=C(O)CC[C@H](NC(=O)N[C@@H](CCCCNC(=O)c1ccc(CNC(=O)[C@H](Cc2ccc3ccccc3c2)NC(=O)[C@H]2CC[C@H](CNC(=O)CN3CCN(CC(=O)O)CCN(CC(=O)O)CCN(CC(=O)O)CC3)CC2)cc1)C(=O)O)C(=O)O | – | – | – | Not Determined(Unstable) | Not Determined(Unstable) | – | – | Not Determined(Unstable) | 2.7 | Not Determined(Unstable) |
| O=C(O)CC[C@H](NC(=O)N[C@@H](CCCCNC(=O)[C@H]1CC[C@H](CNC(=O)[C@H](Cc2ccc3ccccc3c2)NC(=O)CN2CCN(CC(=O)O)CCN(CC(=O)O)CCN(CC(=O)O)CC2)CC1)C(=O)O)C(=O)O | Not Active | 1.09 | 0.13 | 3.62 | 0.39 | 17.7 | -1.44 | 3.5 | 2.48 | 0.11 |
| O=C(O)CC[C@H](NC(=O)N[C@@H](CCCCNC(=O)[C@H]1CC[C@H](CNC(=O)CN2CCN(CC(=O)O)CCN(CC(=O)O)CCN(CC(=O)O)CC2)CC1)C(=O)O)C(=O)O | Not Active | 4.14 | 1.24 | 6.86 | 0.23 | 9.33 | -0.91 | 1.5 | 1.81 | 0.15 |
